Experimental data taken from ChEMBL document CHEMBL1140293, “Irreversible inactivation of trypanothione reductase by unsaturated Mannich bases: a divinyl ketone as key intermediate” (J Med Chem, 2005).
The source made the active and inactive calls. No cut-off for these calls is given here.

Assays:
Leishmania donovani = assay: Antiparasitic activity against Leishmania donovani MHOM/ET/67/HU3 intracellular amastigotes; format: functional; conditions: read-out: ED50 (the source's name)
[1] = system: Trypanosoma brucei rhodesiense; assay: Antiparasitic activity against Trypanosoma brucei rhodesiense STIB900 blood stream form; format: functional; conditions: read-out: ED50 (the source's name)
Procedure, shortened: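 Bloodstream-form parasites treated for 3 days; viability by tetrazolium salt colorimetric assay with pentamidine isethionate reference; ED50 derived by sigmoidal regression.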

Trypanosoma cruzi = assay: Antiparasitic activity against Trypanosoma cruzi MHOM/CL/00/Tulahuan-LacZ intracellular amastigotes; format: functional; conditions: read-out: ED50 (the source's name)
Plasmodium falciparum = assay: Antiparasitic activity against chloroquine-sensitive Plasmodium falciparum 3D7 in erythrocytes; format: functional; conditions: read-out: ED50 (the source's name)
[2] = Cytotoxicity against human KB cells by Alamar blue assay; format: cell-based; conditions: read-out: ED50 (the source's name)
Procedure, shortened: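 Human oral pharyngeal carcinoma KB cells; Alamar Blue read-out with podophyllotoxin positive control; ED50 calculated relative to blanks and untreated controls.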

[3] = molecular target: Trypanothione reductase (Trypanosoma cruzi) (UniProt P28593); assay: Inhibition of reduced Trypanosoma cruzei trypanothione reductase at freshly prepared 100 uM
Procedure, shortened: (§1)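 Recombinant T. cruzi TR (0.5 μM) preincubated at 25 °C with inhibitor, with or without 200 μM NADPH, in 40 mM HEPES, 1 mM EDTA, pH 7.5; 5 μL aliquots taken over time into standard assay (100 μM NADPH, 110 μM TS2, A340 decrease). Inhibitor from fresh or stored DMSO stock (stored at 4 °C); half-time at 100 μM. Controls: enzyme+NADPH+DMSO, enzyme+inhibitor without NADPH.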

[4] = molecular target: Trypanothione reductase (Trypanosoma cruzi) (UniProt P28593); assay: Inhibition of Trypanosoma cruzei reduced trypanothione reductase at 5 uM freshly prepared compound within less than 5 mins; procedure, shortened: as §1
[5] = molecular target: Trypanothione reductase (Trypanosoma cruzi) (UniProt P28593); assay: Inhibition of Trypanosoma cruzei trypanothione reductase at 5 uM stored compound within 5 mins; procedure, shortened: as §1
[6] = molecular target: Trypanothione reductase (Trypanosoma cruzi) (UniProt P28593); assay: Inactivation of Trypanosoma cruzei reduced trypanothione reductase at 100 uM freshly prepared compound; parameters: scale not given: the % may be the effect or the level left; procedure, shortened: as §1
[7] = molecular target: Trypanothione reductase (Trypanosoma cruzi) (UniProt P28593); assay: Inactivation of Trypanosoma cruzei reduced trypanothione reductase at 100 uM stored compound; parameters: scale not given: the % may be the effect or the level left; procedure, shortened: as §1
[8] = molecular target: Trypanothione reductase (Trypanosoma cruzi) (UniProt P28593); assay: Inactivation of Trypanosoma cruzei trypanothione reductase at 200 uM; procedure, shortened: as §1
[9] = Inhibition of Plasmodium falciparum thioredoxin reductase in presence of 34 uM thioredoxin 2 substrate
Procedure, shortened: (§2)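 Direct assay at 25 °C, NADPH oxidation at 340 nm, 100 μM NADPH, 1% DMSO; six to eight inhibitor levels 0–100 μM, duplicate. TR: 100 μM TS2, 100 mM phosphate pH 7.0. GR (human): 500 or 50 μM GSSG, 100 mM potassium phosphate pH 7.0, 200 mM KCl. P. falciparum TrxR: 34 μM D. melanogaster thioredoxin-2, 100 mM phosphate pH 7.4, 2 mM EDTA.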

[10] = Inhibition of Plasmodium falciparum thioredoxin reductase after 5 min pre-incubation with NADPH in presence of 34 uM thioredoxin 2 substrate
Procedure, shortened: (§3)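 Enzyme (T. cruzi TR, human GR or P. falciparum TrxR) preincubated 5 min at 25 °C with 160 μM NADPH and 0–20 μM inhibitor, 2% DMSO, 50 μL; 5 μL aliquot into respective standard assay with substrate at 5× Km (100 μM TS2, 500 μM GSSG, 34 μM thioredoxin-2), residual activity at 340 nm.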

[11] = Toxicity in macrophages at >=156 uM; format: cell-based; conditions: human, macrophage
Trypanothione reductase [12] = molecular target: T1, Trypanothione reductase (Trypanosoma cruzi, UniProt P28593); assay: Inhibition of Trypanosoma cruzi trypanothione reductase in presence of 100 uM TS2 substrate; procedure, shortened: as §2
Trypanothione reductase [13] = molecular target: T1, Trypanothione reductase; assay: Inhibition of Trypanosoma cruzi trypanothione reductase after 5 mins pre-incubation with NADPH in presence of 100 uM TS2 substrate; procedure, shortened: as §3
[14] = molecular target: T2, Glutathione reductase, mitochondrial (Homo sapiens, UniProt P00390); assay: Inhibition of human glutathione reductase in presence of 500 uM GSSG substrate; procedure, shortened: as §2
T2 sequence (P00390 whole entry): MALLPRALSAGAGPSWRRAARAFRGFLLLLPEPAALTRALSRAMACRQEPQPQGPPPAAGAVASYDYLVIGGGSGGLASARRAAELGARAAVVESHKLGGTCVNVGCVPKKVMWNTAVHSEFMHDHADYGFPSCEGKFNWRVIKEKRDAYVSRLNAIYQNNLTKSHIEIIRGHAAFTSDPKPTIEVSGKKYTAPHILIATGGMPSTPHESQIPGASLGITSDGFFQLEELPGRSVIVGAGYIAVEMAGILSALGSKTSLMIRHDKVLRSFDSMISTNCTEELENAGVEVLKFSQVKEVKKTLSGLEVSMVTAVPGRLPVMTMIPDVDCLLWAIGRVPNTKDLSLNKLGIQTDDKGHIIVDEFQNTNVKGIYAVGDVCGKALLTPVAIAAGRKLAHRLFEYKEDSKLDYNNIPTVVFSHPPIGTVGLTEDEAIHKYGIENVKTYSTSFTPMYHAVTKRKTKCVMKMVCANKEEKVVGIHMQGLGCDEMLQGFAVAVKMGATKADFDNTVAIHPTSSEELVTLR

[15] = molecular target: T2, Glutathione reductase, mitochondrial; assay: Inhibition of human glutathione reductase in presence of 50 uM GSSG substrate; procedure, shortened: as §2
[16] = molecular target: T2, Glutathione reductase, mitochondrial; assay: Inhibition of human glutathione reductase after 5 mins pre-incubation with NADPH in presence of 500 uM GSSG substrate; procedure, shortened: as §3
[17] = molecular target: Trypanothione reductase (Trypanosoma cruzi) (UniProt P28593); assay: Inhibition of Trypanosoma cruzei reduced trypanothione reductase at 100 uM; procedure, shortened: as §1

Chain of Trypanothione reductase (Trypanosoma cruzi) (P28593 whole entry, looked up): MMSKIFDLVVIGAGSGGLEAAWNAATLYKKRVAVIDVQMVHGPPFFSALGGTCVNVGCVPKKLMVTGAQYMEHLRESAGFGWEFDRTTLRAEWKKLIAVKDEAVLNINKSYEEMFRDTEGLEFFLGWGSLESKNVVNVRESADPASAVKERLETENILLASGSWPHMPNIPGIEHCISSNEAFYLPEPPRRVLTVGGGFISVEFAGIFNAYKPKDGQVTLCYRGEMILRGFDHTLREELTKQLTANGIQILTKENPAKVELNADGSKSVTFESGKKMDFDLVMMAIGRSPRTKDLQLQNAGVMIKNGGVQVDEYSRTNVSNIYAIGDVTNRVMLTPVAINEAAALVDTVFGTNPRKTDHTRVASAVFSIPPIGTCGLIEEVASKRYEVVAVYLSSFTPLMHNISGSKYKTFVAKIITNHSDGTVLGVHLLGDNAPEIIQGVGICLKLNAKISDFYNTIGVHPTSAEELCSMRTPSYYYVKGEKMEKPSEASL
T1 sequence (P28593 whole entry): as the sequence (P28593 whole entry, looked up) above

| Compound | EC50 (Leishmania donovani) [µM] | EC50 [1] [µM] | EC50 (Trypanosoma cruzi) [µM] | EC50 (Plasmodium falciparum) [µM] | T1/2 [3] [min] | CC50 [2] [µM] | other results |
| --- | --- | --- | --- | --- | --- | --- | --- |
| O=C(Cn1ccnc1[N+](=O)[O-])NCc1ccccc1 [BENZNIDAZOLE] |  |  | 4.2 |  |  |  |  |
| CN(C)CC(C)(C)C(=O)/C=C/c1ccccc1Cl |  |  |  |  |  |  | Activity [8]: inactive |
| COc1cc([C@@H]2c3cc4c(cc3[C@H](O)[C@H]3COC(=O)[C@H]23)OCO4)cc(OC)c1OC [PODOFILOX] |  |  |  |  |  | 0.07 |  |
| O=C1C=CC(c2ccccc2Cl)C1 (centres undefined) |  |  |  |  |  |  | Activity [17]: inactive |

Now from value to molecule, other results behind:

| EC50 (Leishmania donovani) [µM] | EC50 [1] [µM] | EC50 (Trypanosoma cruzi) [µM] | EC50 (Plasmodium falciparum) [µM] | T1/2 [3] [min] | Compound | CC50 [2] [µM] | other results |
| --- | --- | --- | --- | --- | --- | --- | --- |
| 41.6 | 1.8 | 8.7 | 27 | 8.6 | CN(C)CCC(=O)/C=C/c1ccccc1Cl | 14.2 | inhibition [4]: 30%; inhibition [5]: 70%; Activity [6]: > 99%; Activity [7]: > 99% |
| 13 | 0.8 | 11.8 | 16.2 | 7.5 | O=C(/C=C/c1ccccc1Cl)CCN1CCCCC1 | 7.3 |  |
|  |  |  |  | 2 | O=C(/C=C/c1ccccc1Cl)CCN1CCOCC1 |  |  |
| 68 | 1.9 | 12.5 | 46.7 | < 0.75 | C=CC(=O)/C=C/c1ccccc1Cl | 1230 | IC50 [9]: 3.7 µM; IC50 [10]: 0.4 µM; Activity [11]: Toxic; IC50 (Trypanothione reductase [12]): 8 µM; IC50 (Trypanothione reductase [13]): 2 µM; IC50 [14]: 190 µM; IC50 [15]: 18.5 µM; IC50 [16]: 5 µM |
|  |  |  | 0.0058 |  | CCN(CC)CCCC(C)Nc1ccnc2cc(Cl)ccc12 (centres undefined) [CHLOROQUINE] |  |  |
| 28.9 | 0.0001 | 4.2 |  |  | N=C(N)c1ccc(OCCCCCOc2ccc(C(=N)N)cc2)cc1 [PENTAMIDINE] |  |  |
